From ChEMBL document CHEMBL1128262, “New steroidal antiinflammatory antedrugs: steroidal [16 alpha,17 alpha-d]-3'-carbethoxyisoxazolines” (1995)

Tests used:
[1] = tested on: Rattus norvegicus; experiment: The plasma corticosterone (ng/ml) concentration was measured in rats after compound administration; type: functional, organism-based
How it was run: (§1)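 Male Sprague-Dawley rats given 5-day once-daily topical steroid to right ears in acetone/DMSO, with croton oil to both ears. Afterward, body weight change, thymus weight change and plasma corticosterone (ng/mL) were recorded against controls. Five or six samples per group, mean ± SEM; ANOVA with Bonferroni post hoc test.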

[2] = tested on: Rattus norvegicus; experiment: The antiinflammatory activity was evaluated as %inhibition of croton oil induced ear edema in the left ear of rat; type: functional
How it was run: (§2)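 Male Sprague-Dawley rats. Right ears dosed topically (acetone/DMSO vehicle, 25 µL) once daily for 5 days, with 5% croton oil applied 30 min after each dose. Left ears received vehicle plus croton oil to reflect systemic effect. Micrometer ear thickness read 5 h after croton oil. % inhibition computed against controls; ANOVA with Bonferroni test.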

[3] = tested on: Rattus norvegicus; experiment: The body weight change of rats after administration of the compound; type: functional; how it was run: as §1
[4] = tested on: Rattus norvegicus; experiment: The antiinflammatory activity was evaluated as %inhibition of croton oil induced ear edema in the right ear of rat; type: functional; how it was run: as §2
[5] = tested on: Rattus norvegicus; experiment: The thymus weight change of rats after administration of the compound; type: functional; how it was run: as §1
[6] = tested on: Rattus norvegicus; experiment: The antiinflammatory activity was evaluated as %inhibition of croton oil induced ear edema in the left ear of rat at the dose of 101(nmol/ear); type: functional; how it was run: as §2
[7] = tested on: Rattus norvegicus; experiment: The antiinflammatory activity was evaluated as %inhibition of croton oil induced ear edema in the right ear of rat at the dose of 101(nmol/ear); type: functional; how it was run: as §2
[8] = tested on: Rattus norvegicus; experiment: The %inhibition of compound for croton oil -induced ear edema was measured in rats at 0.1 mg/ear; type: functional
How it was run: (§3)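 Male Sprague-Dawley rats; initial ear thickness measured with spring-loaded micrometer. Single topical dose of steroid in 25 µL acetone/DMSO applied to ear surfaces, then 5% croton oil 30 min later. Ear thickness remeasured 5 h later at peak inflammation. % inhibition computed against vehicle-treated controls; five animals per group.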

[9] = tested on: Rattus norvegicus; experiment: The %inhibition of compound for croton oil -induced ear edema was measured in rats at 0.01 mg/ear; type: functional; how it was run: as §3
[10] = tested on: Rattus norvegicus; experiment: The %inhibition of compound for croton oil -induced ear edema was measured in rats at 0.03 mg/ear; type: functional; how it was run: as §3
[11] = tested on: Rattus norvegicus; experiment: The antiinflammatory activity was evaluated as %inhibition of croton oil induced ear edema in the left ear of rat At the dose of 135(nmol/ear); type: functional; how it was run: as §2
[12] = tested on: Rattus norvegicus; experiment: The antiinflammatory activity was evaluated as %inhibition of croton oil induced ear edema in the right ear of rat At the dose of 135(nmol/ear); type: functional; how it was run: as §2

## C[C@]12C=CC(=O)C=C1CC[C@@H]1[C@@H]2[C@@H](O)C[C@@]2(C)[C@H]1CC[C@]2(O)C(=O)CO [PREDNISOLONE]
[1]
  Plasma corticosterone: 31.8 ng/mL
[2]
  Inhibition: 49.6%
[3]
  Body weight change: 22.8 g
[4]
  Inhibition: 66.7%
[5]
  Thymus weight: 369 mg

## CCOC(=O)C1=NO[C@]2(C(=O)COC(C)=O)[C@H]1CC1C3CCC4=CC(=O)C=C[C@]4(C)[C@@]3(F)[C@@H](O)C[C@@]12C (stereo partly specified)
[1]
  Plasma corticosterone: 134 ng/mL
[6]
  Inhibition: 8.9%
[3]
  Body weight change: 38 g
[5]
  Thymus weight: 625 mg
[7]
  Inhibition: 51.2%

## CCOC(=O)C1=NO[C@]2(C(=O)CO)[C@H]1CC1C3CCC4=CC(=O)C=C[C@]4(C)[C@H]3[C@@H](O)C[C@@]12C (stereo partly specified)
[8]
  Inhibition: 44%
[9]
  Inhibition: 31.3%
[10]
  Inhibition: 44%

## CCOC(=O)C1=NO[C@]2(C(=O)COC(C)=O)[C@H]1CC1C3CCC4=CC(=O)C=C[C@]4(C)[C@H]3[C@@H](O)C[C@@]12C (stereo partly specified)
[8]
  Inhibition: 35.7%
[9]
  Inhibition: 14.9%
[10]
  Inhibition: 21.4%

## CCOC(=O)C1=NO[C@]2(C(=O)CO)[C@H]1CC1C3CCC4=CC(=O)C=C[C@]4(C)[C@@]3(F)[C@@H](O)C[C@@]12C (stereo partly specified)
[1]
  Plasma corticosterone: 48.6 ng/mL
[3]
  Body weight change: 36 g
[5]
  Thymus weight: 562 mg
[11]
  Inhibition: 24.4%
[12]
  Inhibition: 56.9%
